This is a sample that favours compounds with a hit; in the whole collection about 1.1% have one here.
Rin1-Abl PPI inh: human Rin1-Abl interaction inhibition; 360,000 tested, 0.4% active; inhibition, % at 7.35 µM; TR-FRET Rin1/Abl binding, biochemical; AID 588664; in the data active means inhibition above about 5%, passing the limit was not always enough
ERAP1 HTS inh: ERAP1 (human) enzyme inhibition | recombinant ERAP1, Leu-AMC fluorescence, 60 min | Q9NZ08 | 340,000 tested, 0.15% active | AID 652197 | inhibition, % at 10.7 µM;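 active means mean replicate inhibition of at least 30%, or all replicates individually reaching that 30% level; inactive means mean below 30% and not every replicate reaching it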;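 further: 0% = neutral control wells and 100% = L-leucinethiol positive control wells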
PDI turbidity: inhibitors of human protein disulfide isomerase. inhibition, % at 10 µM. 350,000 tested, 0.052% active. PDI insulin aggregation turbidity, A650, 90 min;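 active means mean inhibition across replicates of 30% or more, whatever share of single replicates reach that level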
CAL PDZ FP-1: CAL PDZ (human) peptide binding inhibition. inhibition, % at 24.9 µM. 300,000 tested, 0.92% active. Q9HD26. purified CAL PDZ, TMR-peptide fluorescence polarization, 1 h. AID 602252;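 active means mean inhibition of at least 30% with at least half of replicates also reaching 30%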;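 further: 0% = DMSO neutral control and 100% = excess unlabeled competitor peptide PRC23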
ERp5 inh: inhibitors of human ERp5 | ERp5 insulin aggregation, absorbance 650 nm, 90 min | 350,000 tested, 0.05% active | AID 651711 | inhibition, % at 9.99 µM | Q15084;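 active means mean replicate inhibition above about 25%, with every replicate also reaching it, limit read from the data, passing the limit was not always enough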
CAL PDZ FP-2: human CAL PDZ-peptide interaction inhibition. inhibition, % at 20 µM. 330,000 tested, 0.02% active. purified CAL PDZ, TMR-peptide fluorescence polarization, 1 h;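 active means highest replicate inhibition of at least 40%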;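 further: plate controls were DMSO neutral control wells for no effect and unlabeled competitor peptide control wells for full effect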
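System: purified tagged CAL PDZ domain construct (CerCALP). Schedule: 1 h incubation at room temperature before polarization reading. Medium: 25 mM sodium phosphate pH 7.4, 150 mM NaCl, TCEP, IgG, Thesit. Read-out: percent inhibition from loss of millipolarization. Measured by: FP readout, S and P plane fluorescence. Probe or stimulus: fluorescent TMR peptide probe.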
Rin1 Abl conf: confirmation of inhibitors of human Rin1-Abl interaction | shares compounds with Rin1-Abl PPI inh | TR-FRET Rin1-Abl binding, purified proteins | inhibition, % at 7.35 µM | 1,300 tested, 49% active | AID 602124
GFP quencher: quenches GFP fluorescence, counter-screen for Rin1-Abl inhibitors. AID 602125. inhibition, % at 6.75 µM. inhibitors/quenchers counterscreen. shares compounds with Rin1-Abl PPI inh. 1,300 tested, 8.5% active;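 further: ABL1-eGFP fusion protein alone without its partner RIN1-SBP; 0% = protein with vehicle and 100% = wells lacking protein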
GFP quench DR: counter-screen for Rin1-Abl inhibitors: GFP quenchers, dose response | IC50, µM | shares compounds with Rin1-Abl PPI inh | 230 tested, under 10 active | GFP fluorescence interference/quenching counterscreen; call rule not given here;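 further: ABL1-eGFP fusion protein alone without its RIN1 binding partner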
Numbers without * were called inactive; · = not tested or not shown. Unless noted, no stated cut-off is given here; in the data, active means inhibition above about 6.5%; inactive means the rest.

SMILES | Rin1-Abl PPI inh | ERAP1 HTS inh | PDI turbidity | CAL PDZ FP-1 | ERp5 inh | CAL PDZ FP-2 | Rin1 Abl conf | GFP quencher | others
COc1ccc2c3c([nH]c2c1)[C@@H](CO)N(C(C)=O)CC31CCN(C(=O)c2ccc3c(c2)OCO3)CC1 | · | -1 | · | · | 5 | · | · | ·
CCC(=O)N1[C@H](CO)[C@H](c2ccccc2)[C@@H]1CNC(=O)CN1CCOCC1 | · | 1 | · | · | -1 | · | · | ·
CCOC(=O)N1CCC(N2C(=O)c3ccccc3C2Nc2ccc(S(=O)(=O)N(CC)CC)cc2)CC1 (centres undefined) | 11* | 2 | 0 | 67* | 7 | -1 | 10* | 1
O=C(O)CCCCCCCC(=O)O | -2 | -1 | -4 | -12 | -6 | 0 | · | ·
COc1ccc(C2c3c4c(n(C)c3CCN2C)CCN(C)C4c2ccc(OC)cc2)cc1 (centres undefined) | 6.5* | · | -2 | -2 | · | 1 | 0 | -2
C[C@H]1CN([C@@H](C)CO)S(=O)(=O)c2ccc(-c3ccccc3)cc2O[C@H]1CN(C)CC1CC1 | · | 4 | · | · | -3 | · | · | ·
Nc1cc(=O)[nH]c(SCC(=O)Nc2ccc(S(=O)(=O)N3CCCCC3)cc2)n1 | 6 | -3 | -1 | -4 | -5 | -1 | · | ·
O=C(NCC[C@@H]1CC[C@H](NC(=O)C2CCCC2)[C@H](CO)O1)c1cc(Cl)cc(Cl)c1 | · | -1 | · | · | 2 | · | · | ·
CCCc1c(O)nc(SCCN(CC)CC)[nH]c1=O | 7.6* | · | 8 | -5 | · | 0 | -2 | 0
O=C(c1ccccn1)C1CCCN(Cc2cn[nH]c2-c2cc3ccccc3o2)C1 (centres undefined) | -2 | -5 | -19 | -1 | 3 | -2 | · | ·
CC(=O)NC(c1cccs1)c1cc(F)c2cccnc2c1O (centres undefined) | 17* | 3 | 1 | -1 | -2 | -2 | 13* | 4
CN(C(=O)c1ccc(NC(=O)Cc2ccc(NC(=O)C3CCN(C(=O)C4CCC4)CC3)cc2)cc1)C1CC1 | 37* | -2 | 14 | 1 | -4 | -1 | 62* | 0
Cc1noc(C)c1S(=O)(=O)Nc1ccc2c(c1)C(=O)N([C@H](C)CO)C[C@@H](C)[C@@H](CN(C)Cc1ccc(-c3ccccc3)cc1)O2 | · | 1 | · | · | -7 | · | · | ·
Cc1ccc(S(=O)(=O)N(C)C[C@@H]2Oc3ccc(NC(=O)CCCCCC(=O)Nc4ccccc4N)cc3C(=O)N([C@H](C)CO)C[C@H]2C)cc1 | · | 1 | · | · | 10 | · | · | ·
CC12CCC(=O)N1C(C(=O)N1CCN(S(=O)(=O)c3ccc(Br)cc3Cl)CC1)CS2 (centres undefined) | 19* | 5 | 8 | -2 | 4 | -3 | 17* | 2 | GFP quench DR=>68
O=c1nccc(N/N=C/c2ccccc2)[nH]1 | 8.8* | -1 | -3 | -7 | 3 | 1 | 20* | -2 | GFP quench DR=>68
O=C(NC1CCC1)[C@H]1[C@H](CO)[C@H]2Cn3c(ccc(-c4ccccc4)c3=O)[C@H]2N1CC1CC1 | · | 1 | · | · | -2 | · | · | ·
O=C(CC1SCCNC1=O)Nc1ccc(F)c(Cl)c1 (centres undefined) | 21* | -4 | 1 | 3 | 3 | -1 | 21* | 1 | GFP quench DR=>68
CO[C@H]1CN(C)C(=O)c2ccc(NC(=O)Nc3ccccc3F)cc2OC[C@@H](C)N(C)C[C@H]1C | · | 0 | · | · | 14 | · | · | ·
CSc1ccc(/C=N/N(C)S(=O)(=O)c2ccc(C)cc2)cc1 | -2 | -3 | 1 | -1 | 4 | 1 | · | ·

From PubChem
